Laboratory results taken from ChEMBL document CHEMBL5724801, “EUbOPEN Chemogenomics Library - Multiplex” (2024).
Several values for one entry are separate records, joined by “and”; a condition that tells them apart may be missing. Identical values can stand only once.

Tested on: Fibroblast
Assay: Multiplex assay against human fibroblast
Type: toxicity, cell-based
Procedure, shortened: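 Per cents of healthy-nucleus cells form the tubulin, mitochondrial-mass and membrane-permeability phenotype values. Live cells were stained at seeding with Hoechst33342, BioTracker Green Microtubule Cytoskeleton Dye, MitoTracker Red and Annexin V Alexa Fluor 680. After compound addition they were imaged on a CQ1 microscope at 37°C and 5% CO2, and CellPathfinder machine-learning gating split them into Hoechst high-intensity objects or normal cells, normal cells into healthy, pyknosed or fragmented nuclei, and pyknosed cells into mitotic or apoptotic.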

[1] = 12 h, 1 µM, compound concentration 1 uM
[2] = 12 h, 10 µM, compound concentration 10 uM
[3] = 24 h, 1 µM, compound concentration 1 uM
[4] = 24 h, 10 µM, compound concentration 10 uM
[5] = 48 h, 1 µM, compound concentration 1 uM
[6] = 48 h, 10 µM, compound concentration 10 uM

CC(C)(O)C(=O)N1CCN(c2ccc(C(F)(F)F)c(C3=C(c4c[nH]c5ccccc45)C(=O)NC3=O)c2)CC1
Population Apoptotic (%) [1]: 41% and 32% | Population Fragmented Nuclei (%) [1]: 14% and 30% | Population Healthy Nuclei (%) [1]: 68% and 46% | Population Hoechst High Intensity Objects (%) [1]: 2% and 5% | Population Membrane Permeable-Phenotype (%) [1]: 0% and 5% | Population Mitochondria Different-Phenotype (%) [1]: 9% and 5% | Population Mitotic Cells (%) [1]: 58% and 67% | Population Normal (%) [1]: 97% and 94% | Population Pyknosed Nuclei (%) [1]: 17% and 22% | Population Tubulin-Different-Phenotype (%) [1]: 30% and 56% | Total Cell Count [1]: 144 and 170 | Population Apoptotic (%) [2]: 33% and 35% | Population Fragmented Nuclei (%) [2]: 17% and 26% | Population Healthy Nuclei (%) [2]: 50% and 31% | Population Hoechst High Intensity Objects (%) [2]: 4% and 6% | Population Mitochondria Different-Phenotype (%) [2]: 25% and 10% | Population Mitotic Cells (%) [2]: 66% and 64% | Population Normal (%) [2]: 96% and 93% | Population Pyknosed Nuclei (%) [2]: 32% and 42% | Population Tubulin-Different-Phenotype (%) [2]: 83% and 90% | Total Cell Count [2]: 125 and 137 | Population Apoptotic (%) [3]: 50% and 31% | Population Fragmented Nuclei (%) [3]: 22% and 31% | Population Healthy Nuclei (%) [3]: 61% and 45% | Population Hoechst High Intensity Objects (%) [3]: 1% and 8% | Population Membrane Permeable-Phenotype (%) [3]: 0% and 2% | Population Mitochondria Different-Phenotype (%) [3]: 3% and 8% | Population Mitotic Cells (%) [3]: 50% and 68% | Population Normal (%) [3]: 98% and 91% | Population Pyknosed Nuclei (%) [3]: 16% and 23% | Population Tubulin-Different-Phenotype (%) [3]: 40% and 58% | Total Cell Count [3]: 161 and 176 | Population Apoptotic (%) [4]: 26% and 36% | Population Fragmented Nuclei (%) [4]: 24% and 27% | Population Healthy Nuclei (%) [4]: 40% and 33% | Population Hoechst High Intensity Objects (%) [4]: 7% and 3% | Population Membrane Permeable-Phenotype (%) [4]: 2% and 6% | Population Mitochondria Different-Phenotype (%) [4]: 30% and 20% | Population Mitotic Cells (%) [4]: 73% and 63% | Population Normal (%) [4]: 92% and 96% | Population Pyknosed Nuclei (%) [4]: 34% and 39% | Population Tubulin-Different-Phenotype (%) [4]: 79% and 90% | Total Cell Count [4]: 131 and 138 | Population Apoptotic (%) [5]: 64% and 41% | Population Fragmented Nuclei (%) [5]: 21% and 33% | Population Healthy Nuclei (%) [5]: 61% and 37% | Population Hoechst High Intensity Objects (%) [5]: 5% and 7% | Population Membrane Permeable-Phenotype (%) [5]: 0% and 1% | Population Mitochondria Different-Phenotype (%) [5]: 12% and 15% | Population Mitotic Cells (%) [5]: 36% and 58% | Population Normal (%) [5]: 94% and 92% | Population Pyknosed Nuclei (%) [5]: 17% and 28% | Population Tubulin-Different-Phenotype (%) [5]: 38% and 67% | Total Cell Count [5]: 155 and 165 | Population Apoptotic (%) [6]: 54% | Population Fragmented Nuclei (%) [6]: 33% and 35% | Population Healthy Nuclei (%) [6]: 27% and 25% | Population Hoechst High Intensity Objects (%) [6]: 12% and 6% | Population Membrane Permeable-Phenotype (%) [6]: 0% and 10% | Population Mitochondria Different-Phenotype (%) [6]: 53% and 30% | Population Mitotic Cells (%) [6]: 45% | Population Normal (%) [6]: 87% and 93% | Population Pyknosed Nuclei (%) [6]: 38% and 40% | Population Tubulin-Different-Phenotype (%) [6]: 93% and 83% | Total Cell Count [6]: 123 and 129

C[C@H](N)COC(=O)[C@@H](CCCCN)NC(=O)Cc1c(-c2ccc3ccccc3c2)[nH]c2c1ccc1ccccc12
Population Apoptotic (%) [1]: 32% and 50% | Population Fragmented Nuclei (%) [1]: 18% and 25% | Population Healthy Nuclei (%) [1]: 65% and 51% | Population Hoechst High Intensity Objects (%) [1]: 1% and 4% | Population Membrane Permeable-Phenotype (%) [1]: 0% and 5% | Population Mitochondria Different-Phenotype (%) [1]: 7% and 4% | Population Mitotic Cells (%) [1]: 67% and 50% | Population Normal (%) [1]: 98% and 95% | Population Pyknosed Nuclei (%) [1]: 15% and 23% | Population Tubulin-Different-Phenotype (%) [1]: 32% and 36% | Total Cell Count [1]: 179 and 170 | Population Apoptotic (%) [2]: 43% and 62% | Population Fragmented Nuclei (%) [2]: 13% and 32% | Population Healthy Nuclei (%) [2]: 69% and 50% | Population Hoechst High Intensity Objects (%) [2]: 2% and 7% | Population Membrane Permeable-Phenotype (%) [2]: 1% and 5% | Population Mitochondria Different-Phenotype (%) [2]: 8% and 6% | Population Mitotic Cells (%) [2]: 56% and 37% | Population Normal (%) [2]: 97% and 92% | Population Pyknosed Nuclei (%) [2]: 16% and 17% | Population Tubulin-Different-Phenotype (%) [2]: 33% and 47% | Total Cell Count [2]: 183 and 167 | Population Apoptotic (%) [3]: 53% and 29% | Population Fragmented Nuclei (%) [3]: 16% and 25% | Population Healthy Nuclei (%) [3]: 66% and 54% | Population Hoechst High Intensity Objects (%) [3]: 3% and 7% | Population Membrane Permeable-Phenotype (%) [3]: 0% and 3% | Population Mitochondria Different-Phenotype (%) [3]: 5% and 7% | Population Mitotic Cells (%) [3]: 46% and 70% | Population Normal (%) [3]: 96% and 92% | Population Pyknosed Nuclei (%) [3]: 17% and 20% | Population Tubulin-Different-Phenotype (%) [3]: 30% and 39% | Total Cell Count [3]: 179 and 162 | Population Apoptotic (%) [4]: 63% and 50% | Population Fragmented Nuclei (%) [4]: 13% and 36% | Population Healthy Nuclei (%) [4]: 74% and 50% | Population Hoechst High Intensity Objects (%) [4]: 7% and 6% | Population Membrane Permeable-Phenotype (%) [4]: 0% and 5% | Population Mitochondria Different-Phenotype (%) [4]: 5% | Population Mitotic Cells (%) [4]: 36% and 50% | Population Normal (%) [4]: 92% and 93% | Population Pyknosed Nuclei (%) [4]: 11% and 13% | Population Tubulin-Different-Phenotype (%) [4]: 31% and 54% | Total Cell Count [4]: 171 and 159 | Population Apoptotic (%) [5]: 72% and 51% | Population Fragmented Nuclei (%) [5]: 21% and 30% | Population Healthy Nuclei (%) [5]: 65% and 50% | Population Hoechst High Intensity Objects (%) [5]: 5% and 2% | Population Membrane Permeable-Phenotype (%) [5]: 0% and 3% | Population Mitochondria Different-Phenotype (%) [5]: 7% and 6% | Population Mitotic Cells (%) [5]: 27% and 48% | Population Normal (%) [5]: 94% and 97% | Population Pyknosed Nuclei (%) [5]: 12% and 18% | Population Tubulin-Different-Phenotype (%) [5]: 26% and 39% | Total Cell Count [5]: 186 and 169 | Population Apoptotic (%) [6]: 46% and 55% | Population Fragmented Nuclei (%) [6]: 16% and 36% | Population Healthy Nuclei (%) [6]: 68% and 52% | Population Hoechst High Intensity Objects (%) [6]: 9% and 5% | Population Membrane Permeable-Phenotype (%) [6]: 0% and 7% | Population Mitochondria Different-Phenotype (%) [6]: 4% and 8% | Population Mitotic Cells (%) [6]: 53% and 44% | Population Normal (%) [6]: 90% and 94% | Population Pyknosed Nuclei (%) [6]: 15% and 11% | Population Tubulin-Different-Phenotype (%) [6]: 35% and 54% | Total Cell Count [6]: 185 and 166
